As a reminder, the Ki is a dissociation constant, usually derived from enzyme kinetics or from competition with a known ligand. The IC50 is the point on the concentration scale where inhibition reaches its midpoint.

Activity calls are given as the source filed them. The rule behind the calls is not given here.

The target of test [1] is Cyclin-dependent kinase 4/cyclin D1 (Homo sapiens, UniProt P11802). In words: inhibition of CDK4/Cyclin D1. The class given is protein-complex assay. The essentials: (§1)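 Kinase activity measured over 10-point dose-response curves to give IC50; apparent Ki derived from IC50 using the ATP Km of each kinase.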
The next test has as its target CDK9/cyclin T1 (Homo sapiens, UniProt P50750). The experiment in a line: inhibition of CDK9/CyclinT1. The class given is protein-complex assay. The essentials: as §1
Test [2] deals with Cyclin-dependent kinase 7/ cyclin H (Homo sapiens, UniProt P50613). The experiment in a line: inhibition of CDK7/Cyclin H/MAT1. The class given is protein-complex assay. The essentials: as §1
Test [3] deals with Cyclin-dependent kinase 2/cyclin E1 (Homo sapiens, UniProt P24941). In words: inhibition of CDK2/Cyclin E. The class given is protein-complex assay. Summed up: as §1
Test [4] addresses Cyclin-dependent kinase 1/cyclin B1 (Homo sapiens, UniProt P06493). The experiment in a line: inhibition of CDK1/Cyclin B. The class given is protein-complex assay. The essentials: as §1
For another test, the system named is HT-29. The experiment in a line: Antiproliferative activity against human HT-29 cells after 72 hrs by MTT assay. The class given is functional, cell-based. The following applies: HT-29, 72 h. The essentials:
(§2)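 MTT (thiazolyl blue tetrazolium) colorimetric viability read-out after 72 h continuous exposure of cultured cells to test compound.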

Test [5] has as its system WI-38. The experiment in a line: Induction of apoptosis in human WI38 cells assessed as TUNEL-positive cells at 5 uM after 24 hrs by TUNEL assay-based flow cytometric analysis. The class given is functional. Summed up:
(§3)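 Cells exposed 24 h to 5 µM compound or assay diluent alone; TUNEL labelling with flow cytometry, 10 000 cells collected; apoptotic (TUNEL-positive) fraction gated against DNA-content cell cycle stage.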
For orientation: Flow cytometry measures light scatter and fluorescence of single cells or particles in a stream.

For test [6], the target named is T1, Cyclin-dependent kinase (Homo sapiens) (UniProt P06493+P11802+P24941+Q00535+Q00534+P50613+Q00526+Q00536+Q07002+P49336+Q00537+P21127+Q96Q40+Q9BWU1+O94921+P50750+Q15131+Q14004+Q8IZL9+Q9NYV4). The experiment in a line: Inhibition of CDK in human A2780 cells assessed as reduction of RNAP2 phosphorylation at Ser2 site at 5 uM after 6 hrs by Western bloting. The class given is cell-based. The essentials:
(§4)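 Total cell lysate protein (10 µg) resolved on reducing 4-12% gradient SDS-PAGE after 6 h treatment at 5 µM; probed for RNAP-II phospho-Ser2 and phospho-Ser5 CTD alongside total RNAP-II.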
In general terms: In western blotting, separated proteins are transferred to a membrane and probed.

The test system of test [7] is A2780. In words: Induction of apoptosis in human A2780 cells assessed as TUNEL-positive cells at 5 uM after 24 hrs by TUNEL assay-based flow cytometric analysis. The class given is functional. The essentials:
as §3

The test system of the next test is MCF7. The experiment in a line: Antiproliferative activity against human MCF7 cells after 72 hrs by MTT assay. The class given is functional, cell-based. The following applies: MCF7, 72 h. The essentials:
as §2

For test [8], the system named is A2780. In words: Induction of apoptosis in human A2780 cells assessed as caspase 3/7 activity at 2.5 uM after 24 hrs […]. The class given is functional, cell-based. The essentials:
(§5)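 Caspase-3/7 luminescent assay: 10 000 cells seeded per well, treated 24 h; detection reagent added directly at equal volume to medium, read after further 30 min at room temperature.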

Another test concerns HeLa. In words: Antiproliferative activity against human HeLa cells after 72 hrs by MTT assay. The class given is functional, cell-based. Summed up: as §2
A general note: Tetrazolium dyes change colour on reduction, which living cells bring about.

For test [9], the system named is WI-38. The experiment in a line: Induction of apoptosis in human WI38 cells assessed as caspase 3/7 activity at 2.5 uM after 24 hrs […]. The class given is functional, cell-based. The essentials:
as §5

Another test concerns A549. The experiment in a line: Antiproliferative activity against human A549 cells after 72 hrs by MTT assay. The following applies: A549, 72 h. The class given is functional, cell-based. The essentials: as §2
For test [10], the target named is T1, Cyclin-dependent kinase (Homo sapiens). In words: Inhibition of CDK in human A2780 cells assessed as reduction of RNAP2 phosphorylation at Ser5 site at 5 uM after 6 hrs by Western bloting. The class given is cell-based. The essentials:
as §4

For a further test, the system named is SAOS-2. The experiment in a line: Antiproliferative activity against human Saos2 cells after 72 hrs by MTT assay. The class given is functional, cell-based. The following applies: SAOS-2, 72 h. Summed up:
as §2

The target of test [11] is T1, Cyclin-dependent kinase (Homo sapiens). In words: Inhibition of CDK in human A2780 cells assessed as reduction of pRb levels at 5 uM after 6 hrs by Western bloting. The class given is cell-based.
For test [12] the target is unchanged. In words: Inhibition of CDK in human A2780 cells assessed as increase in p53 levels at 5 uM after 6 hrs by Western bloting. The class given is cell-based.

Chain of CDK9/cyclin T1 (O60563 whole entry): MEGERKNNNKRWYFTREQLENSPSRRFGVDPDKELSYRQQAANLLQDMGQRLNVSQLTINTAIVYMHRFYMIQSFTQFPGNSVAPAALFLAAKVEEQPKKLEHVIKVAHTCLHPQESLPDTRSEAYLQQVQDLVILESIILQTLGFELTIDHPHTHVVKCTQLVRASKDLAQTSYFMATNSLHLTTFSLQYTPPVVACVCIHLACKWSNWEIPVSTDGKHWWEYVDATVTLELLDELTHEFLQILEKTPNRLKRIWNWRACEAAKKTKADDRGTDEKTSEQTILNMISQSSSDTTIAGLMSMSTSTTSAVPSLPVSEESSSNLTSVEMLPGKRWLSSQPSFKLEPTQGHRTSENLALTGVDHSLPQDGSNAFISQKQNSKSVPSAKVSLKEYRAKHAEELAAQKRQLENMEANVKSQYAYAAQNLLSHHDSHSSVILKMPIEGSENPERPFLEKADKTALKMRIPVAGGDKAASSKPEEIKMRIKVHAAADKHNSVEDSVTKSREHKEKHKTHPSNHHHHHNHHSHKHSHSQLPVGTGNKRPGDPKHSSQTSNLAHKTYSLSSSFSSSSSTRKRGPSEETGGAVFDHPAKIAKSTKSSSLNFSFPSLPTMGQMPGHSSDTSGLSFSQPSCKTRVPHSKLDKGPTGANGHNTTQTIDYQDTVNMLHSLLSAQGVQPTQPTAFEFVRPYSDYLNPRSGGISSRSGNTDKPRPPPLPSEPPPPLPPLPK
Chain of CDK9/cyclin T1 (P50750 whole entry): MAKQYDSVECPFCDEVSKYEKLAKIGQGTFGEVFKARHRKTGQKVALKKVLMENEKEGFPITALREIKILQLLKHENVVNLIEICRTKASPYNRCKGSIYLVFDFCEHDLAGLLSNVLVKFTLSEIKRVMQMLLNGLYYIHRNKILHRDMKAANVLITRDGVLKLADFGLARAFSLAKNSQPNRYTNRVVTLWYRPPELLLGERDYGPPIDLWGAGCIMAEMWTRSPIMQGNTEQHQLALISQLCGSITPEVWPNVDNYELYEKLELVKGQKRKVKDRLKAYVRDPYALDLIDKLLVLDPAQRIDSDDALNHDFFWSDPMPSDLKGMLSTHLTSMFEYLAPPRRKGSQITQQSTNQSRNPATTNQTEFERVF
Chain of Cyclin-dependent kinase 1/cyclin B1 (P06493 whole entry): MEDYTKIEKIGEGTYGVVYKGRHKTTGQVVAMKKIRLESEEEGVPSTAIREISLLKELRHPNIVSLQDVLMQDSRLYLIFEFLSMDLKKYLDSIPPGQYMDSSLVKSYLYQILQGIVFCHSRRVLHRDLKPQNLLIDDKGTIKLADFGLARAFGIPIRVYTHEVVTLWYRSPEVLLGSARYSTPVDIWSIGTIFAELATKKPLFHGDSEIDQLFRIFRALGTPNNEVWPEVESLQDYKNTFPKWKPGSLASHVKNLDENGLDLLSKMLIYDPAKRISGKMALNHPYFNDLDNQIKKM
Chain of Cyclin-dependent kinase 1/cyclin B1 (P14635 whole entry, further chain): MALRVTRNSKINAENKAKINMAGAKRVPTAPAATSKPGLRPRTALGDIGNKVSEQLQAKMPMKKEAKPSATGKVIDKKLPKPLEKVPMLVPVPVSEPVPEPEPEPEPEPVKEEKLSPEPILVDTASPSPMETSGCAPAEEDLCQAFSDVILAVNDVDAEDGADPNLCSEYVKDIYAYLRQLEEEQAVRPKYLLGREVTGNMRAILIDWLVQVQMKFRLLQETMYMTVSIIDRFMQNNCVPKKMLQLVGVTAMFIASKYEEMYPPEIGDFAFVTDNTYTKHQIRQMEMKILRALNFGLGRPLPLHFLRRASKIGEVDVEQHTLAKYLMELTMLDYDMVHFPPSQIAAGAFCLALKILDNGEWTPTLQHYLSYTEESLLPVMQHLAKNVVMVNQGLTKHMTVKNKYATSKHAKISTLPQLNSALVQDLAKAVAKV
Chain of Cyclin-dependent kinase 7/ cyclin H (P51946 whole entry): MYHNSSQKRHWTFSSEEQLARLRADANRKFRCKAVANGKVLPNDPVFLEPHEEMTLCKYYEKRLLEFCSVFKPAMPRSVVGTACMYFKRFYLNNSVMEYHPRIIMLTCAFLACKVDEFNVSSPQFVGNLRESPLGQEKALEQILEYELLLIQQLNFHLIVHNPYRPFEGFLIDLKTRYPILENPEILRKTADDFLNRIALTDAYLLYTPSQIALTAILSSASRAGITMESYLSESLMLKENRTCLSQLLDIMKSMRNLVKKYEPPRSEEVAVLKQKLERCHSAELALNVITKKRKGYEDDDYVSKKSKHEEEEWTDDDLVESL
Chain of Cyclin-dependent kinase 7/ cyclin H (P50613 whole entry): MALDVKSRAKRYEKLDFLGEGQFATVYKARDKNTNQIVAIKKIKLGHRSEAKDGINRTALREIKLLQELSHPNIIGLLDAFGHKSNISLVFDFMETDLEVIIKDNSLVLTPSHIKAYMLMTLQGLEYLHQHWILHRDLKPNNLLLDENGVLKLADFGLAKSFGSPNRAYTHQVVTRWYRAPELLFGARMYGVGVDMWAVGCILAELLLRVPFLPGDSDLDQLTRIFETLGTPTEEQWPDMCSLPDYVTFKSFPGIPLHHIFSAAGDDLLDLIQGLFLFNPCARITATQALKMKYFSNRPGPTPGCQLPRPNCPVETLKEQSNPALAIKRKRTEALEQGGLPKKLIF
Chain of Cyclin-dependent kinase 4/cyclin D1 (P11802 whole entry): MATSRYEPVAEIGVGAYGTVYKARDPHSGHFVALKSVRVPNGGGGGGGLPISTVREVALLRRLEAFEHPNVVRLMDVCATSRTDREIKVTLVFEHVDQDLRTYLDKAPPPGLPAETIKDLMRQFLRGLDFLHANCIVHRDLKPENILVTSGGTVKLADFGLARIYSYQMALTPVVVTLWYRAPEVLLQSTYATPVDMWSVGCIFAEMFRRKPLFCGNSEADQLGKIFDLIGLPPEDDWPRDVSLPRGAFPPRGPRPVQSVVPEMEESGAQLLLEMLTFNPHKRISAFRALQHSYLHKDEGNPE
Chain of Cyclin-dependent kinase 4/cyclin D1 (P24385 whole entry, further chain): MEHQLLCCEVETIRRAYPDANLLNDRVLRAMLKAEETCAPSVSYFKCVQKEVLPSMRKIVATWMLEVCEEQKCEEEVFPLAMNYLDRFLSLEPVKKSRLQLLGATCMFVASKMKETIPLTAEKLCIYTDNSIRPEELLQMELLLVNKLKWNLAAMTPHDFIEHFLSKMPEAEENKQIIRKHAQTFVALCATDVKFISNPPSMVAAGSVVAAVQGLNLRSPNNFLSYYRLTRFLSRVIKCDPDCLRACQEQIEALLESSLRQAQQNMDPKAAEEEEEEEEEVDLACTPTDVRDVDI

Regarding `Cc1nc2c(s1)-c1nc(Nc3ccc(O)cc3)ncc1CC2`, the Ki in test [1] is 540 nM; on CDK9/cyclin T1 it was 490 nM; in test [2] it was 300 nM; in test [3], 1 nM; in test [4] it was 200 nM.
`Cc1nc2c(s1)-c1nc(Nc3cccc([N+](=O)[O-])c3)ncc1CC2`: the IC50 with HT-29 was determined as 1400 nM; with MCF7 it was 1700 nM; with HeLa, 1100 nM; in the test with A549, 690 nM; with SAOS-2 it was 1200 nM. Further, the Activity in the test with WI-38 [5] is on record as 0.7%; in the test on A2780 [7], 20%. In addition, the Ki in test [1] was 2000 nM; on CDK9/cyclin T1, 2 nM; in test [2] it was 790 nM; in test [3], 23 nM; in test [4] it was 320 nM. In addition, the result (in test [6]; in the test with A2780 [8]; in test [10]; in test [11]; in test [12]) was Active. In addition, the outcome in the test on WI-38 [9] was inactive.
With `Cc1nc2c(s1)-c1nc(Nc3ccc(N4CCOCC4)cc3)ncc1CC2`, the Ki was above 10000 nM in [1]; 640 nM on CDK9/cyclin T1; 1000 nM in [2]; 200 nM in [3]; 15000 nM in test [4].
Regarding `COC(=O)c1ccc(Nc2ncc3c(n2)-c2sc(C)nc2CC3)cc1`, the Ki in test [1] was found to be 2400 nM; on CDK9/cyclin T1, 670 nM; in test [2] it was 6300 nM; in test [3], 920 nM; in test [4], 700 nM.
Regarding `Cc1nc2c(s1)-c1nc(N)ncc1CC2`, the inhibitory constant (Ki) (in [1]; on CDK9/cyclin T1; in test [2]; in test [3]; in test [4]) was above 10000 nM throughout.
With `Cc1nc2c(s1)-c1nc(Nc3ccc([N+](=O)[O-])cc3)ncc1CC2`, the Ki is above 10000 nM in test [1]; 140 nM at CDK9/cyclin T1; 4800 nM in test [2]; 130 nM in test [3]; 310 nM in test [4].
The corresponding values for `Cc1nc2ccc3cnc(Nc4ccccc4)nc3c2s1` are 2700 nM, above 10000 nM, above 10000 nM, 24 nM and 1700 nM.
The corresponding values for `Cc1nc2c(s1)-c1nc(Nc3ccc(C(F)(F)F)cc3)ncc1CC2` are 4900 nM, 1900 nM, above 10000 nM, 160 nM and 960 nM.
For `Cc1nc2c(s1)-c1nc(N(C)c3cccc([N+](=O)[O-])c3)ncc1CC2`, in that order: above 10000 nM, 12000 nM, 1800 nM, 590 nM and 2700 nM.
As for `Nc1nc2c(s1)-c1nc(Nc3cccc([N+](=O)[O-])c3)ncc1CC2`, the Ki in test [1] came to 130 nM; on CDK9/cyclin T1, 3 nM; in test [2], 140 nM; in test [3] it was 1 nM; in test [4], 18 nM.
Turning to `Cc1nc2c(s1)-c1nc(Nc3ccccc3)ncc1CC2`, the Ki in test [1] worked out at 900 nM; at CDK9/cyclin T1 it was 260 nM; in test [2], 2200 nM; in test [3], 1 nM; in test [4], 750 nM.
`Nc1nc2c(s1)-c1nc(Nc3ccccc3)ncc1CC2`: the Ki came to 330 nM in [1]; 110 nM on CDK9/cyclin T1; 1200 nM in [2]; 88 nM in test [3]; 630 nM in test [4].
Take `Cc1nc2c(s1)-c1nc(Nc3cccc(O)c3)ncc1CC2`: the Ki in test [1] turned out to be 580 nM; at CDK9/cyclin T1, 32 nM; in test [2] it was 53 nM; in test [3] it was 11 nM; in test [4], 360 nM.
For `Cc1nc2c(s1)-c1nc(Nc3ccc(Cl)nc3)ncc1CC2`, in that order: 40 nM, 1200 nM, 1400 nM, 25 nM and 19 nM.
Regarding `Cc1nc2ccc3cnc(N(C)c4cccc([N+](=O)[O-])c4)nc3c2s1`, the Ki in test [1] was above 10000 nM; at CDK9/cyclin T1, above 10000 nM; in [2] it was above 10000 nM; in test [3], 1600 nM; in test [4] it was 7500 nM.
Consider `Cc1nc2c(s1)-c1nc(Nc3ccc(N(C)C)cc3)ncc1CC2`, for which the Ki in test [1] stood at 37 nM; at CDK9/cyclin T1, 640 nM; in test [2] it was 60 nM; in test [3] it was 10 nM; in [4], 2500 nM.
Turning to `CN(C)c1ccc(Nc2ncc3c(n2)-c2sc(N)nc2CC3)cc1`, the inhibitory constant (Ki) in [1] stood at 470 nM; on CDK9/cyclin T1, 160 nM; in [2] it was 500 nM; in test [3], 31 nM; in [4], 98 nM.
`COc1ccc(Nc2ncc3c(n2)-c2sc(C)nc2CC3)cn1`: the Ki in test [1] was determined as 120 nM; on CDK9/cyclin T1 it was 1000 nM; in test [2], 1100 nM; in test [3], 49 nM; in test [4], 78 nM.

The values are drawn from ChEMBL document CHEMBL1157567, “Design, synthesis, and evaluation of 2-methyl- and 2-amino-N-aryl-4,5-dihydrothiazolo[4,5-h]quinazolin-8-amines as ring-constrained 2-anilino-4-(thiazol-5-yl)pyrimidine cyclin-dependent kinase inhibitors” (J Med Chem, 2010).
